# Publication PMC3076632 (Journal of medicinal chemistry, 2011)
# Key:
# Format in all cases: cell-based
# human Nod1 = target: T1, human Nod1 (Homo sapiens, UniProt Q9Y239); test: NF-κB induction in HEK-Blue cells; details: for Nod1-agonistic activity (in words): primary screen, NF-κB induction
# T1 sequence (Q9Y239 1-953): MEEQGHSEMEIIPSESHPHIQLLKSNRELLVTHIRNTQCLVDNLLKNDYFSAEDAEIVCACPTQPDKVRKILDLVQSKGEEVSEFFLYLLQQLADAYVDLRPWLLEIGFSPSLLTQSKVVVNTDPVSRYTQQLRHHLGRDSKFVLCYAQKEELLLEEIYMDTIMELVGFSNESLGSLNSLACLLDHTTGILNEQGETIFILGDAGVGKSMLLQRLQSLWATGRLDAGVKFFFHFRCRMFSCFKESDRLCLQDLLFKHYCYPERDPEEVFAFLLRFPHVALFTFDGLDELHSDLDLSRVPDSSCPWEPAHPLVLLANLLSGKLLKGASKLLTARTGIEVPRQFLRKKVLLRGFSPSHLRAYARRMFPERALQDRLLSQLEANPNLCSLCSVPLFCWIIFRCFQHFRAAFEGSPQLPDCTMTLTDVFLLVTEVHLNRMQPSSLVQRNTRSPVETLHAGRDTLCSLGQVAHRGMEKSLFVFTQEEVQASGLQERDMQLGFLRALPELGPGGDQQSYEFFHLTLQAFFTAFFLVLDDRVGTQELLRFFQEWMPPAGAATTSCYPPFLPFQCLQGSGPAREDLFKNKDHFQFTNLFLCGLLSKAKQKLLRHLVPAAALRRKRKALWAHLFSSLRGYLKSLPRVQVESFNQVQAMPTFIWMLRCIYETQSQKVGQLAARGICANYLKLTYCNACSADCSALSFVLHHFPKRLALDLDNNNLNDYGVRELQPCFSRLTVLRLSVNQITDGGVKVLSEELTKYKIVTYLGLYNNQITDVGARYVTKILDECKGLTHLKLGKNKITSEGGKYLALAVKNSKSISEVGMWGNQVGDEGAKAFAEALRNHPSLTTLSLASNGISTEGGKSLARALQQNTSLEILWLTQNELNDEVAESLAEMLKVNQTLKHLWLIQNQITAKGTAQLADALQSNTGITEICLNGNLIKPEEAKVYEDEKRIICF
# Method in brief: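 HEK-Blue cells stably express secreted alkaline phosphatase (sAP) under NF-κB/AP-1 promoters. Cells were grown to confluency, then exposed to graded concentrations of test compound. Extracellular sAP in the supernatant, taken as proportional to Nod1-mediated NF-κB induction, was measured spectrophotometrically at 620 nm with an alkaline phosphatase-specific chromogen in the detection medium.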
# [1] = tested on: CD11b in the granulocytic population in whole human blood; test: CD11b flow cytometric assay in whole human blood; details: ex vivo whole human blood, granulocytes, 1 hour at 37°C, flow cytometry
# Method in brief: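 Fresh anticoagulated whole human blood was incubated with graded dilutions of test compound for 1 h at 37°C, with saline negative controls. Samples were chilled on ice for 15 min, then stained with anti-CD11b/Mac-1 antibody for 30 min on ice so that only surface CD11b was labelled. Erythrocytes were lysed and leukocytes fixed in one step in pre-warmed lyse/fix buffer, then washed twice (200 g, 5 min). Single-colour PE flow cytometry, 20,000 gated events.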
# [2] = tested on: p38 MAPK in the granulocytic population in whole human blood; test: Phosflow flow cytometric assay for p38MAPK in whole human blood; details: ex vivo whole human blood, granulocytes, 15 minutes at 37°C, flow cytometry
# Method in brief: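 Heparinised fresh whole human blood was exposed to graded concentrations of test compound in saline for 15 min at 37°C. One-step erythrocyte lysis and leukocyte fixation, wash (500 g, 8 min), permeabilisation in ice-cold methanol for 30 min, two PBS washes. Staining for 60 min with PE-anti-phospho-p38 (pT180/pY182) mAb or matched PE mouse IgG1κ isotype control. Single-colour PE flow cytometry, 20,000 gated events.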
# Human PBMCs = test: Transcriptomal profiling; details: 20 μg/mL
# Method in brief: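 PBMCs from fresh heparinised human blood were stimulated with test compound at 20 μg/mL for 2 h; total RNA was extracted from treated and negative-control samples. 4 μg RNA per sample was hybridised to U133 plus 2.0 arrays. Chips passed QC (5′/3′ ratio < 3.0), were scaled to target intensity 500 and normalised, with absent-call genes filtered. Differential expression was defined as ≥2-fold change versus negative control.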
Structure (SMILES),Nod1-agonistic activity (in words) (human Nod1),CD11b upregulation (in words) [1],p38 MAPK upregulation (in words) [2],further results
"CCCCCCCCCCCC(=O)N[C@H](CCC(=O)NCCCCCN)C(=O)O [Compound 69, (R)-5-((5-Aminopentyl)amino)-2-dodecanamido-5-oxopentanoic acid]",abrogation of activity,,,
"CCCCCCCCCCCCN(CCCCCCCCCCCC)[C@H](CCC(=O)NC(CCCC(N)C(=O)O)C(=O)O)C(=O)O (stereo partly drawn) [Compound 27, 2-Amino-6-((R)-4-carboxy-4-(didodecylamino)butanamido) heptanedioic acid]",,more potent than 16,more potent than 16,"pathway analysis of induced gene transcripts (in words) (Human PBMCs; IPA pathway analysis): activation of pathways involving signaling mediated by Triggering Receptor Expressed on Myeloid Cells 1; Fold change IL1B (interleukin 1, beta), up (Human PBMCs; probe set 39402_at, two hours, up): 4.45 fold; Fold change IL1RN (interleukin 1 receptor antagonist), up (Human PBMCs; probe set 212659_s_at, two hours, up): 8.19 fold; Fold change IL1RN (interleukin 1 receptor antagonist), up (Human PBMCs; probe set 216243_s_at, two hours, up): 7.54 fold; Fold change IL1RN (interleukin 1 receptor antagonist), up (Human PBMCs; probe set 216244_at, two hours, up): 8.27 fold"
"CCCCCCCCCCCC(=O)N[C@H](CCC(=O)NC(CCCC(N)C(=O)O)C(=O)O)C(=O)O (stereo partly drawn) [Compound 16, 2-Amino-6-((R)-4-carboxy-4-dodecanamidobutanamido) heptanedioic acid]",,upregulated in a dose-dependent manner,upregulated in a dose-dependent manner,EC50 (human Nod1): ~0.03 nM
"CCCCCCCCCCCC(=O)N[C@H](CCC(=O)N[C@H](CCCCN)C(=O)O)C(=O)O [Compound 73, (R)-6-Amino-2-((R)-4-carboxy-4-dodecanamidobutanamido) hexanoic acid]",bereft of any activity,,,
"CCCCCCCCCCCC(=O)N[C@H](CCC(=O)NC(CCCCC(=O)O)C(=O)O)C(=O)O (stereo partly drawn) [Compound 67, 2-((R)-4-carboxy-4-dodecanamidobutanamido)heptanedioic acid]",abrogation of activity,,,
"N[C@H](CCC(=O)N[C@H](CCC[C@H](N)C(=O)O)C(=O)O)C(=O)O [γ-glutamyl-meso-diaminopimelic acid, reference compound]",inactive,inactive,inactive,
